In assay [1] the test system is Mycobacterium tuberculosis. Briefly: Antimycobacterial activity against Mycobacterium tuberculosis H37Rv after 24 hrs by tetrazolium microplate assay. The assay is classed as functional. In a few lines: (§1)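 TEMA broth microdilution; inoculum from 20–30-day-old slant growth suspended in Tween 80/0.2% BSA, adjusted to McFarland No. 1, final ca. 1.2 × 10⁶ CFU/mL. Compound mixed 1:1 with inoculum, DMSO solvent control; sealed plates incubated 37 °C 5 days, then MTT/Tween 80 added, 24 h 37 °C; yellow-to-purple colour change read. MIC = lowest concentration giving 100% inhibition; means of 3 or 4 replicates.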

In assay [2] the test system is Mycobacterium tuberculosis. In words: Antimycobacterial activity against Mycobacterium tuberculosis isolate 02TBDM039EP097 after 24 hrs by tetrazolium microplate assay. The assay is classed as functional. As to conditions: isolate 02TBDM039EP097, 24 h. A digest of the protocol:
as §1

From ChEMBL document CHEMBL1795283, “Dihydro-β-agarofuran sesquiterpenes isolated from Celastrus vulcanicola as potential anti-Mycobacterium tuberculosis multidrug-resistant agents” (2011) come the findings set out here.

In brackets after ≈: the same amount, converted by molar mass.

Turning to `CC(=O)O[C@H]1[C@@H]2[C@@H](OC(C)=O)[C@@]3(OC2(C)C)[C@@](C)([C@@H](OC(C)=O)CC[C@]3(C)O)[C@H]1O`, the MIC in assay [1] and in assay [2] was over 25 µg/mL throughout.

Consider `CC(=O)O[C@H]1[C@@H]2[C@@H](O)[C@]3(OC2(C)C)[C@H](C)CC[C@H](OC(C)=O)[C@@]3(C)[C@H]1OC(=O)c1ccccc1`, for which the MIC in assay [1] and in assay [2] was over 25 µg/mL throughout.

As for `CC(=O)O[C@H]1[C@@H]2[C@@H](OC(=O)c3cccnc3)[C@]3(OC2(C)C)[C@H](C)CC[C@H](OC(C)=O)[C@@]3(C)[C@H]1OC(=O)c1ccccc1`, the results for the MIC in assay [1] and in assay [2] were over 25 µg/mL and 25 µg/mL (≈ 43.1 µM), respectively.

Consider `CC(=O)O[C@H]1[C@@H]2[C@@H](OC(C)=O)[C@@]3(OC2(C)C)[C@@](C)([C@@H](OC(C)=O)CC[C@]3(C)O)[C@H]1OC(C)=O`, for which the MIC in assay [1] and in assay [2] was over 25 µg/mL in each case.

Take `CC(=O)O[C@H]1CC[C@@H](C)[C@@]23C[C@@H](C[C@H](OC(=O)/C=C/c4ccccc4)[C@]12C)C(C)(C)O3`: the MIC in assay [1] and in assay [2] was over 25 µg/mL in each case.

With `CC(=O)O[C@H]1[C@@H]2[C@@H](OC(=O)c3ccccc3)[C@@]3(OC2(C)C)[C@@](C)([C@@H](OC(C)=O)CC[C@]3(C)O)[C@H]1OC(=O)c1ccccc1`, the MIC in assay [1] and in assay [2] was over 25 µg/mL each time.

For the compound `CC(=O)O[C@H]1CC[C@@H](C)[C@]23OC(C)(C)[C@H](C[C@H](OC(=O)/C=C/c4ccccc4)[C@]12C)[C@H]3O`, the MIC (commonly the least concentration at which growth counts as inhibited) in assay [1] was over 25 µg/mL; in assay [2], 25 µg/mL (≈ 56.5 µM).

`NNC(=O)c1ccncc1` [ISONIAZID]: the values for the MIC in assay [1] and in assay [2] were 0.125 µg/mL (≈ 0.911 µM) and 4 µg/mL (≈ 29.2 µM), respectively.

`CC(=O)O[C@H]1CC[C@](C)(O)[C@]23OC(C)(C)[C@H]([C@H](O)[C@H](OC(=O)c4ccccc4)[C@]12C)[C@H]3O` [REISSANTIN D]: the MIC in assay [1] and in assay [2] was over 25 µg/mL in each case.

Consider `CC(=O)O[C@H]1CC[C@](C)(O)[C@]23OC(C)(C)[C@H]([C@H](OC(=O)/C=C/c4ccccc4)[C@H](OC(=O)c4ccccc4)[C@]12C)[C@H]3OC(C)=O`, for which the MIC in assay [1] was over 25 µg/mL; in assay [2], 12.5 µg/mL (≈ 20.1 µM).

For `CC(=O)O[C@H]1[C@@H](O)C[C@](C)(O)[C@]23OC(C)(C)[C@H]([C@H](OC(=O)/C=C/c4ccccc4)[C@H](OC(=O)c4ccccc4)[C@]12C)[C@H]3O`, the MIC in assay [1] and in assay [2] was over 25 µg/mL in each case.

As to `CC1(C)O[C@]23[C@H](O)[C@H]1[C@H](O)[C@H](O)[C@]2(C)[C@@H](O)CC[C@]3(C)O`, the MIC in assay [1] and in assay [2] was over 25 µg/mL in each case.

On to `CC(=O)O[C@H]1CC[C@@H](C)[C@]23OC(C)(C)[C@H](C[C@H](OC(=O)/C=C/c4ccccc4)[C@]12C)[C@H]3OC(C)=O`, for which the MIC in assay [1] was over 25 µg/mL; in assay [2], 12.5 µg/mL (≈ 25.8 µM).

As for `CC(=O)O[C@H]1[C@@H]2[C@@H](OC(=O)c3ccccc3)[C@@]3(OC2(C)C)[C@](C)([C@H]1OC(=O)c1ccccc1)[C@@H](OC(C)=O)[C@@H](O)C[C@]3(C)O`, the MIC in assay [1] and in assay [2] was over 25 µg/mL each time.

In the case of `CC(=O)O[C@H]1CC[C@@H](C)[C@]23OC(C)(C)[C@H]([C@H](OC(=O)/C=C\c4ccccc4)[C@H](OC(=O)c4ccccc4)[C@]12C)[C@H]3O`, the figures for the MIC in assay [1] and in assay [2] were over 25 µg/mL and 25 µg/mL (≈ 44.4 µM), respectively.

For the compound `CC(=O)O[C@H]1CC[C@@H](C)[C@]23OC(C)(C)[C@H](C[C@H](OC(=O)c4ccccc4)[C@]12C)[C@H]3OC(=O)c1ccccc1`, the MIC in assay [1] was over 25 µg/mL; in assay [2], 6.2 µg/mL (≈ 11.9 µM).

Take `CO[C@H]1/C=C/O[C@@]2(C)Oc3c(C)c(O)c4c(O)c(c(/C=N/N5CCN(C)CC5)c(O)c4c3C2=O)NC(=O)/C(C)=C\C=C\[C@H](C)[C@H](O)[C@@H](C)[C@@H](O)[C@@H](C)[C@H](OC(C)=O)[C@@H]1C` [RIFAMPIN]: the MIC in assay [1] was 0.063 µg/mL (≈ 0.0766 µM); in assay [2] it was over 16 µg/mL.

Regarding `CC(=O)O[C@H]1CC[C@](C)(O)[C@]23OC(C)(C)[C@H]([C@H](OC(=O)[C@H](O)[C@@H](O)c4ccccc4)[C@H](OC(=O)c4ccccc4)[C@]12C)[C@H]3O`, the MIC in assay [1] and in assay [2] was over 25 µg/mL throughout.

In the case of `CC(=O)O[C@@H]1[C@@H]2[C@@H](OC(=O)c3ccccc3)[C@@]3(OC2(C)C)[C@@](C)([C@@H](OC(C)=O)CC[C@]3(C)O)[C@H]1OC(=O)c1ccccc1`, the values for the MIC in assay [1] and in assay [2] were over 25 µg/mL and 12.5 µg/mL (≈ 21 µM), respectively.

In the case of `CC(=O)O[C@@H]1[C@@H]2[C@@H](OC(=O)c3cccnc3)[C@@]3(OC2(C)C)[C@@](C)([C@@H](OC(C)=O)CC[C@]3(C)O)[C@H]1OC(=O)c1ccccc1`, the MIC in assay [1] and in assay [2] was over 25 µg/mL each time.

For the compound `CC(=O)O[C@H]1CC[C@](C)(O)[C@]23OC(C)(C)[C@H]([C@H](OC(=O)/C=C/c4ccccc4)[C@H](OC(=O)c4ccccc4)[C@]12C)[C@H]3O`, the MIC in assay [1] is over 25 µg/mL; in assay [2], 12.5 µg/mL (≈ 21.6 µM).

Turning to `CC(=O)O[C@H]1CC[C@@H](C)[C@]23OC(C)(C)[C@H]([C@H](OC(=O)/C=C/c4ccccc4)[C@H](OC(=O)c4ccccc4)[C@]12C)[C@H]3O`, the figures for the MIC in assay [1] and in assay [2] were over 25 µg/mL and 12.5 µg/mL (≈ 22.2 µM), respectively.

Turning to `CC(=O)O[C@H]1[C@@H]2[C@@H](OC(=O)c3cccnc3)[C@@]3(OC2(C)C)[C@@](C)([C@@H](OC(C)=O)CC[C@]3(C)O)[C@H]1OC(=O)c1ccccc1`, the MIC in assay [1] and in assay [2] was over 25 µg/mL each time.

As to `CC(=O)O[C@H]1[C@@H]2[C@@H](O)[C@@]3(OC2(C)C)[C@@](C)([C@@H](OC(C)=O)CC[C@]3(C)O)[C@H]1O`, the MIC in assay [1] and in assay [2] was over 25 µg/mL each time.

With `CC(=O)O[C@H]1CC[C@](C)(O)[C@]23OC(C)(C)[C@H]([C@H](O)[C@H](OC(=O)c4ccccc4)[C@]12C)[C@H]3OC(C)=O`, the MIC in assay [1] and in assay [2] was over 25 µg/mL in each case.

In the case of `CC(=O)O[C@H]1CC[C@](C)(O)[C@]23OC(C)(C)[C@H]([C@H](OC(=O)/C=C\c4ccccc4)[C@H](OC(=O)c4ccccc4)[C@]12C)[C@H]3O`, the MIC in assay [1] and in assay [2] was over 25 µg/mL each time.
